Calls of active or inactive are those of the source. The rule behind the calls is not given here.
Experiments:
Sus scrofa [1] = species: Sus scrofa; assay: Induction of porcine tubulin polymerisation at 2 times MIC for penicillin-resistant Staphylococcus aureus by fluorescence microscopy
Outline: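 Polymerisation of mammalian tubulin measured with a commercial tubulin assay kit, read by fluorescence of the kit reporter, with paclitaxel as the positive control for enhanced polymerisation.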

Streptococcus pyogenes [2] = assay: Antibacterial activity against penicillin-resistant Streptococcus pyogenes clinical isolates incubated for 24 hrs by tube-dilution method; type: functional
Bacillus subtilis [3] = assay: Potency index, ratio of MIC for sanguinarine to MIC for test compound against penicillin-susceptible Bacillus subtilis ATCC 9372 incubated for 24 hrs by tube-dilution method; type: functional
Bacillus subtilis [4] = assay: Antibacterial activity against penicillin-susceptible Bacillus subtilis ATCC 9372 incubated for 24 hrs by tube-dilution method; type: functional; details: ATCC 9372, 24 h
Outline: (§1)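 MIC by tube dilution per NCCLS; B. subtilis ATCC9372, E. coli ATCC25922, P. aeruginosa ATCC27853 and S. aureus ATCC25923 are penicillin-susceptible strains.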

Pseudomonas aeruginosa [5] = assay: Inhibition of FtsZ in penicillin-susceptible Pseudomonas aeruginosa ATCC 27853 assessed as lowest drug concentration causing inhibition of cell division incubated for 5 hrs by phase-contrast light microscopy
Outline: (§2)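 Cell division inhibition judged from bacterial cell morphology under phase-contrast light microscopy, scored as lowest concentration altering division; penicillin-susceptible strains B. subtilis ATCC9372, E. coli ATCC25922, P. aeruginosa ATCC27853, S. aureus ATCC25923.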

Bacillus subtilis [6] = assay: Potency index, ratio of MIC for oxacillin sodium to MIC for test compound against penicillin-susceptible Bacillus subtilis ATCC 9372 incubated for 24 hrs by tube-dilution method; type: functional
Pseudomonas aeruginosa [7] = assay: Antibacterial activity against penicillin-susceptible Pseudomonas aeruginosa ATCC 27853 incubated for 24 hrs by tube-dilution method; type: functional; details: ATCC 27853, 24 h; outline: as §1
[8] = tested on: Staphylococcus epidermidis; assay: Antibacterial activity against penicillin-resistant Staphylococcus epidermidis clinical isolates incubated for 24 hrs by tube-dilution method; type: functional
Streptococcus pyogenes [9] = assay: Potency index, ratio of MIC for sanguinarine to MIC for test compound against penicillin-susceptible Streptococcus pyogenes clinical isolates incubated for 24 hrs by tube-dilution method; type: functional
Staphylococcus aureus [10] = assay: Antibacterial activity against penicillin-resistant Staphylococcus aureus clinical isolates incubated for 24 hrs by tube-dilution method; type: functional
Escherichia coli [11] = assay: Antibacterial activity against penicillin-susceptible Escherichia coli ATCC 25922 incubated for 24 hrs by tube-dilution method; type: functional; details: ATCC 25922, 24 h; outline: as §1
Staphylococcus aureus [12] = assay: Antibacterial activity against […] Staphylococcus aureus ATCC 29213 incubated for 24 hrs by tube-dilution method; type: functional; details: ATCC 29213, 24 h
Outline: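 Broth tube-dilution MIC run as NCCLS recommends, against the […] S. aureus strain ATCC29213.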

Bacillus subtilis [13] = assay: Potency index, ratio of MIC for ciprofloxaxin to MIC for test compound against penicillin-susceptible Bacillus subtilis ATCC 9372 incubated for 24 hrs by tube-dilution method; type: functional
Bacillus subtilis [14] = assay: Potency index, ratio of MIC for curcumin to MIC for test compound against penicillin-susceptible Bacillus subtilis ATCC 9372 incubated for 24 hrs by tube-dilution method; type: functional
Staphylococcus aureus [15] = assay: Antibacterial activity against penicillin-susceptible Staphylococcus aureus ATCC 25923 incubated for 24 hrs by tube-dilution method; type: functional; details: ATCC 25923, 24 h; outline: as §1
Bacillus subtilis [16] = assay: Inhibition of FtsZ in penicillin-susceptible Bacillus subtilis ATCC 9372 assessed as lowest drug concentration causing inhibition of cell division incubated for 5 hrs by phase-contrast light microscopy; outline: as §2
Streptococcus pyogenes [17] = assay: Potency index, ratio of MIC for oxacillin sodium to MIC for test compound against penicillin-susceptible Streptococcus pyogenes clinical isolates incubated for 24 hrs by tube-dilution method; type: functional
Sus scrofa [18] = species: Sus scrofa; assay: Inhibition of porcine tubulin polymerisation at 32 ug/ml by fluorescence microscopy
Outline: (§3)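 Polymerisation of mammalian tubulin followed with a commercial tubulin assay kit using a fluorescent reporter; compounds tested at 32 µg/mL or 256 µg/mL, paclitaxel as positive control.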

Streptococcus pyogenes [19] = assay: Antibacterial activity against penicillin-susceptible Streptococcus pyogenes clinical isolates incubated for 24 hrs by tube-dilution method; type: functional
Escherichia coli [20] = assay: Inhibition of FtsZ in penicillin-susceptible Escherichia coli ATCC 25922 assessed as lowest drug concentration causing inhibition of cell division incubated for 5 hrs by phase-contrast light microscopy; outline: as §2
Staphylococcus aureus [21] = assay: Inhibition of FtsZ in penicillin-susceptible Staphylococcus aureus ATCC 25923 assessed as lowest drug concentration causing inhibition of cell division incubated for 5 hrs by phase-contrast light microscopy; outline: as §2
Staphylococcus aureus [22] = assay: Potency index, ratio of MIC for oxacillin sodium to MIC for test compound against […] Staphylococcus aureus ATCC 29213 incubated for 24 hrs by tube-dilution method; type: functional
Staphylococcus aureus [23] = assay: Potency index, ratio of MIC for curcumin to MIC for test compound against […] Staphylococcus aureus ATCC 29213 incubated for 24 hrs by tube-dilution method; type: functional
Sus scrofa [24] = species: Sus scrofa; assay: Inhibition of porcine tubulin polymerisation at 256 ug/ml by fluorescence microscopy; outline: as §3

| SMILES | Activity (Sus scrofa [1]) | MIC (Streptococcus pyogenes [2]) [µg/mL] | MIC (Bacillus subtilis [4]) [µg/mL] | MIC (Pseudomonas aeruginosa [5]) [µg/mL] | MIC (Pseudomonas aeruginosa [7]) [µg/mL] | MIC [8] [µg/mL] | MIC (Staphylococcus aureus [10]) [µg/mL] | MIC (Escherichia coli [11]) [µg/mL] | MIC (Staphylococcus aureus [12]) [µg/mL] | MIC (Staphylococcus aureus [15]) [µg/mL] | MIC (Bacillus subtilis [16]) [µg/mL] | MIC (Streptococcus pyogenes [19]) [µg/mL] | MIC (Escherichia coli [20]) [µg/mL] | MIC (Staphylococcus aureus [21]) [µg/mL] | further results |
| --- | --- | --- | --- | --- | --- | --- | --- | --- | --- | --- | --- | --- | --- | --- | --- |
| CC(C)c1cccc2c3ccccc3c[n+](C)c12.[Cl-] | inactive | 8 | 4 | > 128 | > 128 | 64 | 16 | > 128 | 64 | 8 | 4 | 4 | > 128 | 8 | Ratio (Bacillus subtilis [3]): 2; Ratio (Bacillus subtilis [6]): 2; Ratio (Streptococcus pyogenes [9]): 2; Ratio (Bacillus subtilis [13]): 2; Ratio (Bacillus subtilis [14]): 8; Ratio (Streptococcus pyogenes [17]): 4; inhibition (Sus scrofa [18]): Active |
| CSc1cccc2c3ccccc3c[n+](C)c12.[Cl-] | inactive | 8 | 8 | > 128 | > 128 | > 128 | 8 | > 128 | 16 | 16 | 8 | 8 | 128 | 16 | Ratio (Staphylococcus aureus [22]): 8; Ratio (Staphylococcus aureus [23]): 8 |
| C[n+]1cc2ccccc2c2cc(OC(F)(F)F)ccc21.[Cl-] | inactive | 128 | 128 | > 128 | > 128 | 128 | 128 | > 128 | > 128 | 128 | 64 | 128 | > 128 | 128 | inhibition (Sus scrofa [24]): Active |
